≈ marks a conversion by molar mass, not a printed value.
Tests used:
Plasmodium falciparum = test: Antimalarial activity against chloroquine-sensitive Plasmodium falciparum 3D7 […] after 72 hrs by twofold serial dilution method; type: functional, organism-based
Outline: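 P. falciparum 3D7 erythrocyte culture, 2.5% cell suspension at 0.5% parasitaemia. Compounds were twofold serially diluted from 500 ng/mL (seven concentrations) in duplicate wells and incubated 72 h. Lysis buffer with SYBR Green I (Tris pH 7.5, EDTA, saponin, Triton X-100) was added, followed by 1 h at room temperature and a fluorescence read. IC50 from non-linear regression dose–response curves.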

[1] = Selectivity index, ratio of CC50 for african green monkey (Cercopithecus aethiops) Vero cells to IC50 for chloroquine-sensitive Plasmodium falciparum 3D7; type: functional
Outline: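 SI is Vero CC50 divided by the antiplasmodial IC50. For CC50, Vero (C-1008) cells at 1 × 10⁴ cells/well were exposed to varying compound concentrations for 72 h with an MTT read-out. CC50 is the concentration killing 50% of cells.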

Plasmodium yoelii [2] = test: Antiplasmodial activity against Plasmodium yoelii infected in Swiss mice (Mus musculus) erythrocytes assessed as inhibition of beta-hematin formation after 16 hrs by fluorescence assay; type: functional, organism-based; conditions: in the assay text read “absorbance measurement at 400 nm” for “fluorescence assay”
Outline: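 Plasma came from P. yoelii-infected mouse blood at about 50% parasitemia, collected in citrate and centrifuged. The mix held 100 mM sodium acetate pH 5.1, 50 µL plasma and 100 µM hemin substrate in 1.0 mL, run in triplicate at 37 °C for 16 h with shaking. The pellet was dissolved in Tris-HCl pH 7.4 with 2.5% SDS. Absorbance at 400 nm; IC50 by non-linear regression.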

Plasmodium yoelii [3] = test: Antimalarial activity against chloroquine-resistant Plasmodium yoelii N67 infected in Swiss mice (Mus musculus) assessed as inhibition of parasitaemia at 50 mg/kg, intraperitoneally administered daily for 4 days measured on day 4 post-infection; type: functional; conditions: for inhibition in vivo at 50 mg/kg: N67, ip, 96 h, route intraperitoneal
Outline: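 Swiss mice were inoculated with 1 × 10⁶ P. yoelii N-67 parasitized RBC on day 0. Groups of five received compound as an aqueous suspension with a few drops of Tween 80, at 50 mg/kg/day intraperitoneally once daily from day 0 to 3. Parasitaemia was read from thin smears on day 4, with group-mean percent suppression against untreated controls.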

[4] = Plasmodium falciparum, 3D7, Vero, 72 h, read-out: IC50

Compound | IC50 (Plasmodium falciparum; [4]) | Ratio CC50/IC50 [1] | IC50 (Plasmodium yoelii [2]; Plasmodium yoelii, 16 h) | inhibition in vivo at 50 mg/kg (Plasmodium yoelii [3]) | IC50 (Plasmodium falciparum; vero) | Activity (Plasmodium yoelii [3]) | IC50 (Plasmodium yoelii [2])
CCCCNC(=O)C(=O)NCCCNc1ccnc2cc(Cl)ccc12 | 0.233 µg/mL (≈ 0.643 µM) | 38.13 | 15.7 µg/mL (≈ 43.2 µM) |  |  |  | 
Clc1ccc2c(NCCCNc3nc(NCCN4CCOCC4)nc(N4CCOCC4)n3)ccnc2c1 | 0.0179 µg/mL (≈ 0.0338 µM) | 1017.32 | 8.72 µg/mL (≈ 16.5 µM) |  |  |  | 
CCN(CC)CCNC(=O)C(=O)NCCNc1ccnc2cc(Cl)ccc12 | 0.0503 µg/mL (≈ 0.128 µM) | 605.61 | 7.01 µg/mL (≈ 17.9 µM) |  |  |  | 
O=C(NCCCN1CCOCC1)C(=O)NCCNc1ccnc2cc(Cl)ccc12 | 0.0313 µg/mL (≈ 0.0746 µM) | 1567.05 | 7.18 µg/mL (≈ 17.1 µM) | 43.6% |  |  | 
CC(C)(C)NC(=O)C(=O)N1CCN(CCNc2ccnc3cc(Cl)ccc23)CC1 |  |  |  |  | Not Active |  | 
Cn1cc(C(=O)C(=O)N2CCN(c3ccnc4cc(Cl)ccc34)CC2)c2ccccc21 |  |  |  |  | Not Active |  | 
CCN(CC)CCNC(=O)C(=O)NCCCNc1ccnc2cc(Cl)ccc12 | 0.0156 µg/mL (≈ 0.0384 µM) | 232.99 | 7.99 µg/mL (≈ 19.7 µM) |  |  |  | 
CN(C)CCNc1nc(NCCNc2ccnc3cc(Cl)ccc23)nc(N2CCCCC2)n1 | 0.0159 µg/mL (≈ 0.0338 µM) | 1062.3 | 13.3 µg/mL (≈ 28.4 µM) |  |  |  | 
CN(C)CCNC(=O)C(=O)NCCCNc1ccnc2cc(Cl)ccc12 | 0.0264 µg/mL (≈ 0.0699 µM) | 2527.65 | 7.98 µg/mL (≈ 21.1 µM) | 70.5% |  |  | 
Cn1cc(C(=O)C(=O)N2CCN(CCNc3ccnc4cc(Cl)ccc34)CC2)c2ccccc21 |  |  |  |  | Not Active |  | 
CN(C)CCNc1nc(NCCCNc2ccnc3cc(Cl)ccc23)nc(N2CCCCC2)n1 | 0.0156 µg/mL (≈ 0.0323 µM) | 330.11 | 8.19 µg/mL (≈ 16.9 µM) |  |  |  | 
CN(C)CCNc1nc(NCCNc2ccnc3cc(Cl)ccc23)nc(N2CCOCC2)n1 | 0.0394 µg/mL (≈ 0.0835 µM) | 1291.71 | 8.1 µg/mL (≈ 17.2 µM) |  |  |  | 
CCN(CC)CCNc1nc(NCCCNc2ccnc3cc(Cl)ccc23)nc(N2CCOCC2)n1 | 0.0403 µg/mL (≈ 0.0783 µM) | 1068.32 | 10.6 µg/mL (≈ 20.7 µM) |  |  |  | 
CN1CCN(c2nc(NCCNc3ccnc4cc(Cl)ccc34)nc(N3CCOCC3)n2)CC1 | 0.01 µg/mL (≈ 0.0207 µM) | 4692.08 | 6.19 µg/mL (≈ 12.8 µM) |  |  | Toxic | 
CCN(CC)CCNc1nc(NCCCNc2ccnc3cc(Cl)ccc23)nc(N2CCCCC2)n1 | 0.00897 µg/mL (≈ 0.0175 µM) | 1011.15 | 7.45 µg/mL (≈ 14.5 µM) |  |  |  | 
Cc1ccc(S(=O)(=O)n2cc(C(=O)C(=O)N3CCN(CCNc4ccnc5cc(Cl)ccc45)CC3)c3ccccc32)cc1 |  |  |  |  | Not Active |  | 
CN1CCN(c2nc(NCCCNc3ccnc4cc(Cl)ccc34)nc(N3CCOCC3)n2)CC1 | 0.0401 µg/mL (≈ 0.0805 µM) | 704.25 | 8.55 µg/mL (≈ 17.2 µM) |  |  |  | 
CN(C)CCNc1nc(NCCCNc2ccnc3cc(Cl)ccc23)nc(N2CCOCC2)n1 | 0.164 µg/mL (≈ 0.337 µM) | 219.77 | 7.94 µg/mL (≈ 16.3 µM) |  |  |  | 
O=C(NCCNc1ccnc2cc(Cl)ccc12)C(=O)NCCN1CCOCC1 | 0.0908 µg/mL (≈ 0.224 µM) | 567.43 | 6.87 µg/mL (≈ 16.9 µM) |  |  |  | 
CN(C)CCNC(=O)C(=O)N1CCN(CCNc2ccnc3cc(Cl)ccc23)CC1 | 0.0844 µg/mL (≈ 0.195 µM) | 65 | < 20 µg/mL |  |  |  | 
Cc1ccc(S(=O)(=O)n2cc(C(=O)C(=O)N3CCN(c4ccnc5cc(Cl)ccc45)CC3)c3ccccc32)cc1 |  |  |  |  | Not Active |  | 
CC(C)(C)NC(=O)C(=O)N1CCN(c2ccnc3cc(Cl)ccc23)CC1 |  |  |  |  | Not Active |  | 
O=C(NCCN1CCOCC1)C(=O)N1CCN(CCNc2ccnc3cc(Cl)ccc23)CC1 | 0.262 µg/mL (≈ 0.551 µM) | 183.05 | 14.2 µg/mL (≈ 29.8 µM) |  |  |  | 
Clc1ccc2c(NCCCNc3nc(NCCCN4CCOCC4)nc(N4CCCCC4)n3)ccnc2c1 | 0.00523 µg/mL (≈ 0.00968 µM) | 860.41 | 7.54 µg/mL (≈ 14 µM) |  |  | Toxic | 

Compound | IC50 (Plasmodium falciparum; [4]) | Ratio CC50/IC50 [1] | IC50 (Plasmodium yoelii [2]; Plasmodium yoelii, 16 h) | inhibition in vivo at 50 mg/kg (Plasmodium yoelii [3]) | IC50 (Plasmodium falciparum; vero) | Activity (Plasmodium yoelii [3]) | IC50 (Plasmodium yoelii [2])
O=C(NCCCN1CCOCC1)C(=O)N1CCN(CCNc2ccnc3cc(Cl)ccc23)CC1 | 0.0408 µg/mL (≈ 0.0835 µM) | 1221.84 |  |  |  |  | Not Active
CCN(CC)CCNC(=O)C(=O)N1CCN(c2ccnc3cc(Cl)ccc23)CC1 | 0.042 µg/mL (≈ 0.1 µM) | 1183.41 | < 20 µg/mL |  |  |  | 
O=C(NCCN1CCOCC1)C(=O)N1CCN(c2ccnc3cc(Cl)ccc23)CC1 |  |  |  |  | Not Active |  | 
CCCCNC(=O)C(=O)N1CCN(CCNc2ccnc3cc(Cl)ccc23)CC1 |  |  |  |  | Not Active |  | 
CN(C)CCNC(=O)C(=O)NCCNc1ccnc2cc(Cl)ccc12 | 0.0316 µg/mL (≈ 0.0868 µM) | 383.03 | 11.1 µg/mL (≈ 30.5 µM) |  |  |  | 
CN1CCN(c2nc(NCCCNc3ccnc4cc(Cl)ccc34)nc(N3CCCCC3)n2)CC1 | 0.00913 µg/mL (≈ 0.0184 µM) | 530.2 | 7.45 µg/mL (≈ 15 µM) |  |  |  | 
Clc1ccc2c(NCCNc3nc(NCCN4CCOCC4)nc(N4CCOCC4)n3)ccnc2c1 | 0.0482 µg/mL (≈ 0.0937 µM) | 1176.4 | 17.2 µg/mL (≈ 33.4 µM) |  |  |  | 
O=C(C(=O)N1CCN(c2ccnc3cc(Cl)ccc23)CC1)c1c[nH]c2ccccc12 |  |  |  |  | Not Active |  | 
CCCCNC(=O)C(=O)NCCNc1ccnc2cc(Cl)ccc12 | 0.233 µg/mL (≈ 0.668 µM) | 18.88 | 6.76 µg/mL (≈ 19.4 µM) |  |  |  | 
CCN(CC)CCNc1nc(NCCNc2ccnc3cc(Cl)ccc23)nc(N2CCOCC2)n1 | 0.0297 µg/mL (≈ 0.0595 µM) | 1663.75 | 9.42 µg/mL (≈ 18.8 µM) |  |  |  | 
Clc1ccc2c(NCCNc3nc(NCCCN4CCOCC4)nc(N4CCCCC4)n3)ccnc2c1 | 0.0656 µg/mL (≈ 0.125 µM) | 65.21 | 7.79 µg/mL (≈ 14.8 µM) |  |  |  | 
Clc1ccc2c(NCCCNc3nc(NCCCN4CCOCC4)nc(N4CCOCC4)n3)ccnc2c1 | 0.0521 µg/mL (≈ 0.096 µM) | 706.15 | 8.6 µg/mL (≈ 15.9 µM) |  |  |  | 
O=C(NCCCNc1ccnc2cc(Cl)ccc12)C(=O)NCCCN1CCOCC1 | 0.0254 µg/mL (≈ 0.0586 µM) | 1625.52 | 8.74 µg/mL (≈ 20.1 µM) | 21.4% |  |  | 
O=C(C(=O)N1CCN(CCNc2ccnc3cc(Cl)ccc23)CC1)c1c[nH]c2ccccc12 |  |  |  |  | Not Active |  | 
CCCCNC(=O)C(=O)N1CCN(c2ccnc3cc(Cl)ccc23)CC1 |  |  |  |  | Not Active |  | 
CN(C)CCNC(=O)C(=O)N1CCN(c2ccnc3cc(Cl)ccc23)CC1 |  |  |  |  | Not Active |  | 
Clc1ccc2c(NCCCNc3nc(NCCN4CCOCC4)nc(N4CCCCC4)n3)ccnc2c1 |  |  |  |  | Not Active |  | 
O=C(NCCCNc1ccnc2cc(Cl)ccc12)C(=O)NCCN1CCOCC1 | 0.0822 µg/mL (≈ 0.196 µM) | 191.82 | 10.7 µg/mL (≈ 25.4 µM) |  |  |  | 
Clc1ccc2c(NCCNc3nc(NCCCN4CCOCC4)nc(N4CCOCC4)n3)ccnc2c1 | 0.0222 µg/mL (≈ 0.042 µM) | 2405.86 | 8.58 µg/mL (≈ 16.2 µM) |  |  |  | 
CCN(CC)CCNc1nc(NCCNc2ccnc3cc(Cl)ccc23)nc(N2CCCCC2)n1 | 0.0147 µg/mL (≈ 0.0295 µM) | 223.13 | 10.2 µg/mL (≈ 20.4 µM) |  |  |  | 
Clc1ccc2c(NCCNc3nc(NCCN4CCOCC4)nc(N4CCCCC4)n3)ccnc2c1 |  |  |  |  | Not Active |  | 
CCN(CC)CCNC(=O)C(=O)N1CCN(CCNc2ccnc3cc(Cl)ccc23)CC1 | 0.0798 µg/mL (≈ 0.173 µM) | 194 |  |  |  |  | Not Active
O=C(NCCCN1CCOCC1)C(=O)N1CCN(c2ccnc3cc(Cl)ccc23)CC1 |  |  |  |  | Not Active |  | 
CN1CCN(c2nc(NCCNc3ccnc4cc(Cl)ccc34)nc(N3CCCCC3)n2)CC1 | 0.00788 µg/mL (≈ 0.0163 µM) | 958.12 | 9.1 µg/mL (≈ 18.9 µM) |  |  | Toxic | 

From ChEMBL document CHEMBL1152534, “Synthesis of oxalamide and triazine derivatives as a novel class of hybrid 4-aminoquinoline with potent antiplasmodial activity” (Bioorg Med Chem, 2009)
